# Key:
# [1] = Intrinsic clearance in human liver microsomes; type: ADME; conditions: read-out: CLH
# CDK9/cyclin T1 = CDK9/cyclin T1 (Homo sapiens, UniProt P50750); experiment: Inhibition of CDK9/cyclin T1 (unknown origin) using 4eBP1 ULight peptide as substrate by HTRF assay; type: protein-complex assay
# [2] = biological target: Cyclin-dependent kinase 1/cyclin B1 (Homo sapiens, UniProt P06493); experiment: Inhibition of CDK1/cyclin B (unknown origin) by HTRF assay; type: protein-complex assay
# [3] = biological target: Cyclin-dependent kinase 2/cyclin E1 (Homo sapiens, UniProt P24941); experiment: Inhibition of CDK2/cyclin E (unknown origin) using ULight peptide as substrate by HTRF assay; type: protein-complex assay
# [4] = Intrinsic clearance in rat liver microsomes; type: ADME; conditions: read-out: CLH
# [5] = biological target: Cell division cycle 7-related protein kinase (Homo sapiens, UniProt O00311); experiment: Inhibition of Cdc7-mediated MCM2 phosphorylation at Ser53 in human HCT116 cells after 14 hrs by immunostaining assay; type: cell-based, HCT-116
# [6] = biological target: CDC7/DBF4 (Cell division cycle 7-related protein kinase/Activator of S phase kinase) (Homo sapiens, UniProt O00311); experiment: Inhibition of Cdc7/Dbf4 (unknown origin)-mediated MCM2 phosphorylation at Ser53 by protein A amplified luminescent proximity homogeneous assay; type: protein-complex assay
# Homo sapiens = organism: Homo sapiens; experiment: Selectivity ratio of IC50 for CDK2/cyclin E (unknown origin) to IC50 for Cdc7/Dbf4 (unknown origin)
# Mus musculus [7] = experiment: In vivo inhibition of Cdc7 in tumor of NCR/nude mouse xenografted with human HCT116 cells assessed as remaining Ser53 phosphorylated MCM2 level at 100 mg/kg, po measured at 16 hrs relative to control; type: functional, HCT-116
# Outline: (§1)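 Female NCR/nude mice (n = 3 per group) given single oral dose of 100 mg/kg; pMCM2 levels measured at 6 and 16 h, expressed as % remaining versus vehicle control group; significance by one-way ANOVA with Dunnett's test.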
# Mus musculus [8] = experiment: In vivo inhibition of Cdc7 in tumor of NCR/nude mouse xenografted with human HCT116 cells assessed as remaining Ser53 phosphorylated MCM2 level at 100 mg/kg, po measured at 6 hrs relative to control; type: functional, HCT-116; outline: as §1
# HCT-116 = experiment: Cytotoxicity against human HCT116 cells assessed as cell viability after days by CellTiterGlo assay; type: functional, cell-based
# Outline: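 HCT-116 cells exposed to compound for 4 d; cell viability IC50 determined.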
# [9] = Oral bioavailability rat in 5 mg/kg; type: ADME, organism-based; conditions: in vivo
# [10] = Volume of distribution at steady state in rat at 1 mg/kg, iv and 5 mg/kg, po; type: ADME, organism-based; conditions: in vivo, read-out: Vdss
# [11] = Mean residence time in rat at 1 mg/kg, iv and 5 mg/kg, po; type: ADME, organism-based; conditions: in vivo
# [12] = Clearance in rat at 1 mg/kg, iv and 5 mg/kg, po; type: ADME, organism-based; conditions: in vivo
# [13] = Solubility of the compound in simulated intestinal fluid; type: ADME
# Plasma [14] = experiment: Unbound plasma concentration in NCR/nude mouse xenografted with human HCT116 cells at 100 mg/kg, po measured at 16 hrs by LC-MS analysis; type: ADME, organism-based, HCT-116; set-up: dose 100 mg/kg, route oral; conditions: in vivo
# Outline: (§2)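 Female NCR/nude mice (n = 3) dosed orally at 100 mg/kg; plasma sampled at 6 and 16 h; unbound concentration calculated from total plasma concentration and percent free fraction in mouse plasma.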
# Plasma [15] = experiment: Unbound plasma concentration in NCR/nude mouse xenografted with human HCT116 cells at 100 mg/kg, po measured at 6 hrs by LC-MS analysis; type: ADME, organism-based, HCT-116; set-up: dose 100 mg/kg, route oral; conditions: in vivo; outline: as §2
# [16] = Oral bioavailability rat in 2 mg/kg; type: ADME, organism-based; conditions: in vivo
# [17] = Volume of distribution at steady state in rat at 2 mg/kg, iv and 2 mg/kg, po; type: ADME, organism-based; conditions: in vivo, read-out: Vdss
# [18] = Mean residence time in rat at 2 mg/kg, iv and 2 mg/kg, po; type: ADME, organism-based; conditions: in vivo
# [19] = Clearance in rat at 2 mg/kg, iv and 2 mg/kg, po; type: ADME, organism-based; conditions: in vivo
# Mus musculus [20] = experiment: In vivo inhibition of Cdc7-mediated MCM2 phosphorylation at Ser53 in tumor of NCR/nude mouse xenografted with human HCT116 cells at 100 mg/kg, po; type: functional, organism-based; set-up: dose 100 mg/kg; conditions: HCT-116, TDE = time-dependent effect; outline: as §1
# [21] = Volume of distribution at steady state in rat at 2 mg/kg, iv and 5 mg/kg, po; type: ADME, organism-based; conditions: in vivo, read-out: Vdss
# [22] = Mean residence time in rat at 2 mg/kg, iv and 5 mg/kg, po; type: ADME, organism-based; conditions: in vivo
# [23] = Clearance in rat at 2 mg/kg, iv and 5 mg/kg, po; type: ADME, organism-based; conditions: in vivo
# Hepatocyte = experiment: Drug metabolism in rat hepatocytes assessed as GSH adduct level; type: ADME, cell-based
# [24] = Volume of distribution at steady state in rat at 2 mg/kg, iv; type: ADME, organism-based; set-up: dose 2 mg/kg, route intravenous; conditions: in vivo, read-out: Vdss
# [25] = Clearance in rat at 2 mg/kg, iv; type: ADME, organism-based; set-up: dose 2 mg/kg, route intravenous; conditions: in vivo
# [26] = Mean residence time in rat at 2 mg/kg, iv; type: ADME, organism-based; set-up: dose 2 mg/kg, route intravenous; conditions: in vivo
# Sequence of Cyclin-dependent kinase 1/cyclin B1 (P06493 whole entry): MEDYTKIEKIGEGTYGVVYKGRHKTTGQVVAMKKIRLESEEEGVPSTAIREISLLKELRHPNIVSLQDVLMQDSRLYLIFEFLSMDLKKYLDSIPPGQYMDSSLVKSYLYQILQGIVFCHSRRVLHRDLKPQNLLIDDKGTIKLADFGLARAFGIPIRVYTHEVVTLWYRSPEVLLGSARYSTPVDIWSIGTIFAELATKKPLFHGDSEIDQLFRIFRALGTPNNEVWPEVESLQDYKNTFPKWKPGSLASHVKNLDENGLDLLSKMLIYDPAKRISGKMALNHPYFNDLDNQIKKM
# Sequence of Cyclin-dependent kinase 1/cyclin B1 (P14635 whole entry, further chain): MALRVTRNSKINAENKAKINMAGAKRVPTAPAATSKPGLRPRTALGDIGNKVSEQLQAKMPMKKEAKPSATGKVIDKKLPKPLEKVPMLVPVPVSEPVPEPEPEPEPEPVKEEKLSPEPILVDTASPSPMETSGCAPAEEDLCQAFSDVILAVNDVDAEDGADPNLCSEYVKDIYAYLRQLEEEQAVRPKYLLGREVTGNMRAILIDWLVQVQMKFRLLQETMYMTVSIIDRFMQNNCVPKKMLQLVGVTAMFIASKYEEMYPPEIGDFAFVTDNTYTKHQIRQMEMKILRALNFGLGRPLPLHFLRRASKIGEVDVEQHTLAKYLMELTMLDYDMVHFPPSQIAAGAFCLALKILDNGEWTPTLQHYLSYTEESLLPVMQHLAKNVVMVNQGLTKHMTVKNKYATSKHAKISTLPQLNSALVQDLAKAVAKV
# Sequence of CDK9/cyclin T1 (O60563 whole entry): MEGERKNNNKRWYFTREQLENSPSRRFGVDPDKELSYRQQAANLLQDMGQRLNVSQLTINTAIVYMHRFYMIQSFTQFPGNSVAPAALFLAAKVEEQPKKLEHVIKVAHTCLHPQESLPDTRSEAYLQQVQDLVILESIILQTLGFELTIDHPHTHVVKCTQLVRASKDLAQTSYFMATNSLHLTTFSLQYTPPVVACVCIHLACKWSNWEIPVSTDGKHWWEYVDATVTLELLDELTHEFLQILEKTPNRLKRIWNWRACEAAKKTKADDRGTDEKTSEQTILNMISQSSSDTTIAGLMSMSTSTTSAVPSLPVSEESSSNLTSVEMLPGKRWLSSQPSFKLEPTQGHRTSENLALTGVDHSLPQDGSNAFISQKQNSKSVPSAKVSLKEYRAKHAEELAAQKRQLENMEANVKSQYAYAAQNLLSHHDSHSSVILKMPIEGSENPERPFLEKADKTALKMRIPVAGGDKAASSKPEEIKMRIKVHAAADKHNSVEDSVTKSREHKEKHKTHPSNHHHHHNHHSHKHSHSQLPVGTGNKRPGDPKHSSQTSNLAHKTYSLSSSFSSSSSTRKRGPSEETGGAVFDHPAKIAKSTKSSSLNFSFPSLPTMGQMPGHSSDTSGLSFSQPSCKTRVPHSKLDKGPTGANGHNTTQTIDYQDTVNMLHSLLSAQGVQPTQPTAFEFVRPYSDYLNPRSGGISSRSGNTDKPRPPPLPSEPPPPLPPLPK
# Sequence of CDK9/cyclin T1 (P50750 whole entry): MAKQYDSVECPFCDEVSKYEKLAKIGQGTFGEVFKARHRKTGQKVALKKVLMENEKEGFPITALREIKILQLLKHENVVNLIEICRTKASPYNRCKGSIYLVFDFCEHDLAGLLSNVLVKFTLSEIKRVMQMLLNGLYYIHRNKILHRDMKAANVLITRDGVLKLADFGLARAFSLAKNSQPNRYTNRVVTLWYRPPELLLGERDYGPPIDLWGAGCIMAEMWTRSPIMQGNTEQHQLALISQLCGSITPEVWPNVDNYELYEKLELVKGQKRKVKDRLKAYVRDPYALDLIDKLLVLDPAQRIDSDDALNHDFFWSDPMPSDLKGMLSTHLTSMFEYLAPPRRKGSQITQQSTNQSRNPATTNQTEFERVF
# Sequence of Cell division cycle 7-related protein kinase (O00311 whole entry): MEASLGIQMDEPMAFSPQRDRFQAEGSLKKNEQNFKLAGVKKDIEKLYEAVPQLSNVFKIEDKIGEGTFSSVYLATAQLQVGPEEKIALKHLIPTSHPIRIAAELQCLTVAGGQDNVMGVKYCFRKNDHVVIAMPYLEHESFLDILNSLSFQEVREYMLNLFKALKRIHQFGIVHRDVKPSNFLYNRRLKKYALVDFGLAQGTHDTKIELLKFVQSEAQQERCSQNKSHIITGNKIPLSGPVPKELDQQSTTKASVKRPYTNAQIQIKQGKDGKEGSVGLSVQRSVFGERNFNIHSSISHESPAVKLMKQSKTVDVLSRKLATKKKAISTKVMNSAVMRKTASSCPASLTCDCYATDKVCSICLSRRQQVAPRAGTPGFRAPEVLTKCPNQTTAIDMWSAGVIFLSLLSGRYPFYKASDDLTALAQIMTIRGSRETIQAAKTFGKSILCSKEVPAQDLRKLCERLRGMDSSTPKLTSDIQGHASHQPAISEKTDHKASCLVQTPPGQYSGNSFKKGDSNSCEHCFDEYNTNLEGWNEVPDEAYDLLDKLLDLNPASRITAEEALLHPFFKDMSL
# Sequence of CDC7/DBF4 (Cell division cycle 7-related protein kinase/Activator of S phase kinase) (Q9UBU7 whole entry): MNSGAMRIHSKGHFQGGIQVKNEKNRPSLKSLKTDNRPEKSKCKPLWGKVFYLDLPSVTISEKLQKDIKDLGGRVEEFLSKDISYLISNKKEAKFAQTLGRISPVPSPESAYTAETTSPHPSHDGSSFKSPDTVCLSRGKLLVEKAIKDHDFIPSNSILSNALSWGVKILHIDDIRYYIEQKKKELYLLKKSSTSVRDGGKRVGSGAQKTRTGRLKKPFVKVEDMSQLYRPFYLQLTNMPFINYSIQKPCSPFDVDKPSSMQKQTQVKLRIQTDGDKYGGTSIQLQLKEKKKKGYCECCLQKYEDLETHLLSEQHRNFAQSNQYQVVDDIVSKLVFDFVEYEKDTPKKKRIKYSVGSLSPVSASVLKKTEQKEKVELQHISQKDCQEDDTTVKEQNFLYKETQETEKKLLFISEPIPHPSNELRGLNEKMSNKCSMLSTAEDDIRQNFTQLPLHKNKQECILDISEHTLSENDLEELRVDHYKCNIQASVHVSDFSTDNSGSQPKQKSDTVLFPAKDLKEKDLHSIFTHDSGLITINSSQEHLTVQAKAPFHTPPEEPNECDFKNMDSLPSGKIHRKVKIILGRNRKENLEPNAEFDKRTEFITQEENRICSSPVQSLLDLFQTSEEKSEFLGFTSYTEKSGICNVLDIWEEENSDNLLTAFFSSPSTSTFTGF
# Sequence of CDC7/DBF4 (Cell division cycle 7-related protein kinase/Activator of S phase kinase) (O00311 whole entry): as the sequence (O00311 whole entry) above
SMILES,microsomal CLint [1] [µL/min/mg],IC50 [3] [nM],microsomal CLint [4] [µL/min/mg],IC50 [5] [nM],IC50 [6] [nM],further results
Fc1ccc2c(-c3nnc(N[C@@H](c4cccnc4F)C4CC4)o3)c[nH]c2n1,< 14,4000,413,250,3.9,IC50 (CDK9/cyclin T1): 2400 nM; IC50 [2]: > 50000 nM
Nc1n[nH]c2ccc(-c3nnc(NCc4ccccc4)o3)cc12,26,230,74,1200,11,–
C[C@H](Nc1nnc(-c2c[nH]c3ncccc23)o1)c1ccccc1,15,98,17,2600,35,–
c1ccc(CNc2nnc(-c3ccc4[nH]ncc4c3)o2)cc1,98,170,402,730,20,–
Fc1cccc(CNc2nnc(-c3c[nH]c4ncccc34)o2)c1,54,61,71,580,10,Ratio IC50 (Homo sapiens): 6
Fc1ccccc1CNc1nnc(-c2c[nH]c3ncccc23)o1,32,580,46,1600,35,Ratio IC50 (Homo sapiens): 17
CC[C@@H](Nc1nnc(-c2c[nH]c3ncccc23)o1)c1ccccc1,70,1700,29,150,4,–
Fc1ncccc1[C@H](Nc1nnc(-c2c[nH]c3ncccc23)o1)C1CC1,21,490,80,51,0.69,Remaining Ser53 phospho-MCM2 vs control (Mus musculus [7]): 41%; Remaining phospho-MCM2 (% of control) (Mus musculus [8]): 40%; IC50 (HCT-116): 1800 nM; bioavailability [9]: 41%; Vd [10]: 5.9 L/kg; MRT [11]: 1.3 h; clearance [12]: 75 mL/min/kg; solubility [13]: 200 µg/mL; IC50 (CDK9/cyclin T1): 120 nM; IC50 [2]: 7300 nM; Cp(f) (Plasma [14]): 70 nM; Cp(f) (Plasma [15]): 1300 nM
c1cnc2[nH]cc(-c3nnc(NCc4ccncc4)o3)c2c1,< 14,350,37,12000,110,–
c1cncc(CNc2nnc(-c3c[nH]c4ncccc34)o2)c1,< 14,610,30,7100,190,–
Fc1cnccc1[C@H](Nc1nnc(-c2c[nH]c3ncccc23)o1)C1CC1,27,1900,45,60,1.8,Remaining Ser53 phospho-MCM2 vs control (Mus musculus [7]): 24%; Remaining phospho-MCM2 (% of control) (Mus musculus [8]): 62%; bioavailability [16]: 14%; IC50 (HCT-116): 5700 nM; Vd [17]: 6.1 L/kg; MRT [18]: 1.4 h; clearance [19]: 75 mL/min/kg; solubility [13]: 200 µg/mL; IC50 (CDK9/cyclin T1): 940 nM; IC50 [2]: > 50000 nM; Activity (Mus musculus [20]): tde; Cp(f) (Plasma [14]): 450 nM; Cp(f) (Plasma [15]): 2000 nM
Fc1ccc(CNc2nnc(-c3c[nH]c4ncccc34)o2)cc1,47,98,58,690,25,Ratio IC50 (Homo sapiens): 4
CC(C)(Nc1nnc(-c2c[nH]c3ncccc23)o1)c1ccccc1,30,7,35,6200,120,–
c1ccc(CNc2nnc(-c3c[nH]c4ncccc34)o2)cc1,31,150,40,780,24,Ratio IC50 (Homo sapiens): 6
Fc1ccccc1[C@H](Nc1nnc(-c2c[nH]c3ncccc23)o1)C1CC1,59,240,63,20,0.85,Remaining Ser53 phospho-MCM2 vs control (Mus musculus [7]): 46%; Remaining phospho-MCM2 (% of control) (Mus musculus [8]): 38%; IC50 (HCT-116): 880 nM; bioavailability [9]: 35%; Vd [21]: 5.3 L/kg; MRT [22]: 2.7 h; clearance [23]: 33.3 mL/min/kg; solubility [13]: 5 µg/mL; IC50 (CDK9/cyclin T1): 31 nM; IC50 [2]: 1600 nM; Cp(f) (Plasma [14]): 60 nM; Cp(f) (Plasma [15]): 150 nM
C[C@@H](Nc1nnc(-c2c[nH]c3ncccc23)o1)c1ccccc1,64,310,25,370,32,Drug metabolism (Hepatocyte): Active
CC(C)[C@@H](Nc1nnc(-c2c[nH]c3ncccc23)o1)c1ccccc1,66,1200,51,140,2,–
Fc1cnc2[nH]cc(-c3nnc(N[C@@H](c4cccnc4F)C4CC4)o3)c2c1,< 14,670,20,32,1.1,Remaining Ser53 phospho-MCM2 vs control (Mus musculus [7]): 30%; Remaining phospho-MCM2 (% of control) (Mus musculus [8]): 46%; IC50 (HCT-116): 2400 nM; bioavailability [9]: 50%; Vd [10]: 3.3 L/kg; MRT [11]: 1.9 h; clearance [12]: 28.3 mL/min/kg; solubility [13]: 160 µg/mL; IC50 (CDK9/cyclin T1): 460 nM; IC50 [2]: 6600 nM; Activity (Mus musculus [20]): tde; Cp(f) (Plasma [14]): 300 nM; Cp(f) (Plasma [15]): 610 nM
c1ccc(CNc2nnc(-c3c[nH]c4ncccc34)o2)nc1,< 14,2500,14,13000,170,–
O=C1Cc2cc(-c3nnc(NCc4ccccc4)o3)ccc2N1,< 14,33000,< 14,> 50000,770,–
Fc1cc2cc(-c3nnc(NCc4ccccc4)o3)ccc2cn1,49,6800,56,3200,10,–
c1ccc(CNc2nnc(-c3ccc4cnccc4c3)o2)cc1,120,350,166,710,17,Vd [24]: 4.3 L/kg; clearance [25]: 300 mL/min/kg; MRT [26]: 0.2 h
O=c1[nH]c2ccc(-c3nnc(NCc4ccccc4)o3)cc2o1,69,47000,30,> 50000,590,–
c1ccc([C@H](Nc2nnc(-c3c[nH]c4ncccc34)o2)C2CC2)cc1,56,1600,31,71,1,–
c1ccc(CNc2nnc(-c3nc4ccncc4s3)o2)cc1,23,19000,66,> 50000,2300,–
Fc1ccccc1[C@H](Nc1nnc(-c2c[nH]c3ncncc23)o1)C1CC1,< 14,750,34,130,1.5,IC50 (CDK9/cyclin T1): 880 nM; IC50 [2]: > 50000 nM
